Reference: ChEMBL document CHEMBL4177624, “Rationally designed hecogenin thiosemicarbazone analogs as novel MEK inhibitors for the control of breast malignancies” (Bioorg Med Chem, 2017)

Tests used:
Format in all cases: functional, cell-based
MCF7 = assay: Antiproliferative activity against human MCF7 cells after 72 hrs by MTT assay; conditions: MCF7, 72 h
In short: (§1)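 Six human breast carcinoma lines of differing molecular and phenotypic character were each exposed to a range of concentrations for 72 h. Proliferation was read by MTT. Results are given as mean percent viability, with IC₅₀ ± SEM calculated per cell line.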

MDA-MB-468 = assay: Antiproliferative activity against human MDA-MB-468 cells after 72 hrs by MTT assay; conditions: MDA-MB-468, 72 h; in short: as §1
MDA-MB-231 = assay: Antiproliferative activity against human MDA-MB-231 cells after 72 hrs by MTT assay; conditions: MDA-MB-231, 72 h
In short: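 MDA-MB-231 triple-negative breast cancer cells were exposed to a range of concentrations for 72 h. Proliferation was read by MTT. Results are given as mean percent viability versus concentration, with IC₅₀ ± SEM calculated from the curve.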

T47D = assay: Antiproliferative activity against human T47D cells after 72 hrs by MTT assay; in short: as §1
BT-474 = assay: Antiproliferative activity against human BT474 cells after 72 hrs by MTT assay; conditions: BT-474, 72 h; in short: as §1
SK-BR-3 = assay: Antiproliferative activity against human SKBR3 cells after 72 hrs by MTT assay; conditions: SK-BR-3, 72 h; in short: as §1

| Structure (SMILES) | IC50 (MCF7) | IC50 (MDA-MB-468) | IC50 (MDA-MB-231) | IC50 (T47D) | IC50 (BT-474) | IC50 (SK-BR-3) |
| --- | --- | --- | --- | --- | --- | --- |
| Cc1ccc(NC(=S)N/N=C2\C[C@H]3[C@@H](CC[C@H]4C[C@@H](O)CC[C@@]43C)[C@@H]3C[C@@H]4O[C@]5(CC[C@@H](C)CO5)[C@@H](C)[C@@H]4[C@@]23C)cc1 | 3.7 µM | 4 µM | 3.1 µM | 6.1 µM | 4.5 µM | 3.8 µM |
| COc1ccccc1NC(=S)N/N=C1\C[C@H]2[C@@H](CC[C@H]3C[C@@H](O)CC[C@@]32C)[C@@H]2C[C@@H]3O[C@]4(CC[C@@H](C)CO4)[C@@H](C)[C@@H]3[C@@]12C | 7.1 µM | 7.5 µM | 6.8 µM | 10.2 µM | 8.8 µM | 7.5 µM |
| C[C@@H]1CC[C@@]2(OC1)O[C@H]1C[C@H]3[C@@H]4CC[C@H]5C[C@@H](OC(=O)c6ccc(C#N)cc6)CC[C@]5(C)[C@H]4CC(=O)[C@]3(C)[C@H]1[C@@H]2C | 33.2 µM | 32.6 µM | 25.7 µM | > 40 µM | 35 µM | 34.7 µM |
| C[C@@H]1CC[C@@]2(OC1)O[C@H]1C[C@H]3[C@@H]4CC[C@H]5C[C@@H](O)CC[C@]5(C)[C@H]4C/C(=N\NC(=O)Nc4ccccc4)[C@]3(C)[C@H]1[C@@H]2C | 10.4 µM | 11.9 µM | 9.2 µM | 13.5 µM | 11.9 µM | 12 µM |
| C[C@@H]1CC[C@@]2(OC1)O[C@H]1C[C@H]3[C@@H]4CC[C@H]5C[C@@H](O)CC[C@]5(C)[C@H]4C/C(=N\NC(=S)Nc4ccccc4Cl)[C@]3(C)[C@H]1[C@@H]2C | 5.9 µM | 6.2 µM | 5.5 µM | 7 µM | 6.5 µM | 5.7 µM |
| C[C@@H]1CC[C@@]2(OC1)O[C@H]1C[C@H]3[C@@H]4CC[C@H]5C[C@@H](OC(=O)c6ccccc6Cl)CC[C@]5(C)[C@H]4CC(=O)[C@]3(C)[C@H]1[C@@H]2C | > 40 µM | > 40 µM | > 40 µM | > 40 µM | > 40 µM | > 40 µM |
| C[C@@H]1CC[C@@]2(OC1)O[C@H]1C[C@H]3[C@@H]4CC[C@H]5C[C@@H](OC(=O)c6ccc(F)cc6)CC[C@]5(C)[C@H]4CC(=O)[C@]3(C)[C@H]1[C@@H]2C | 28 µM | 33.4 µM | 27 µM | 29 µM | 30 µM | 36 µM |
| C[C@@H]1CC[C@@]2(OC1)O[C@H]1C[C@H]3[C@@H]4CC[C@H]5C[C@@H](OC(=O)c6ccco6)CC[C@]5(C)[C@H]4CC(=O)[C@]3(C)[C@H]1[C@@H]2C | > 40 µM | > 40 µM | > 40 µM | > 40 µM | > 40 µM | > 40 µM |
| C[C@@H]1CC[C@@]2(OC1)O[C@H]1C[C@H]3[C@@H]4CC[C@H]5C[C@@H](O)CC[C@]5(C)[C@H]4C/C(=N\NC(=S)Nc4ccccc4[N+](=O)[O-])[C@]3(C)[C@H]1[C@@H]2C | 5 µM | 6.1 µM | 4.3 µM | 9 µM | 6.9 µM | 5.5 µM |
| C[C@@H]1CC[C@@]2(OC1)O[C@H]1C[C@H]3[C@@H]4CC[C@H]5C[C@@H](OC(=O)c6ccccc6)CC[C@]5(C)[C@H]4CC(=O)[C@]3(C)[C@H]1[C@@H]2C | 30.3 µM | 34.2 µM | 29.1 µM | 37.8 µM | 36.3 µM | 33.4 µM |
| C[C@@H]1CC[C@@]2(OC1)O[C@H]1C[C@H]3[C@@H]4CC[C@H]5C[C@@H](O)CC[C@]5(C)[C@H]4C/C(=N\NC(=S)Nc4ccc(Cl)cc4Cl)[C@]3(C)[C@H]1[C@@H]2C | 7.9 µM | 8 µM | 7.5 µM | 9.5 µM | 9 µM | 8.8 µM |
| C[C@@H]1CC[C@@]2(OC1)O[C@H]1C[C@H]3[C@@H]4CC[C@H]5C[C@@H](O)CC[C@]5(C)[C@H]4C/C(=N\NC(=S)Nc4c(Cl)cccc4Cl)[C@]3(C)[C@H]1[C@@H]2C | 6.4 µM | 7.3 µM | 6 µM | 10.4 µM | 6.9 µM | 9 µM |

Results, then the compound that gave them:

| IC50 (MCF7) | IC50 (MDA-MB-468) | IC50 (MDA-MB-231) | IC50 (T47D) | IC50 (BT-474) | IC50 (SK-BR-3) | Structure (SMILES) |
| --- | --- | --- | --- | --- | --- | --- |
| > 40 µM | > 40 µM | > 40 µM | > 40 µM | > 40 µM | > 40 µM | COc1ccccc1C(=O)O[C@H]1CC[C@@]2(C)[C@@H](CC[C@@H]3[C@@H]2CC(=O)[C@]2(C)[C@@H]4[C@H](C[C@@H]32)O[C@]2(CC[C@@H](C)CO2)[C@H]4C)C1 |
| 12 µM | 12.8 µM | 11.5 µM | 15.1 µM | 11.8 µM | 14.8 µM | C[C@@H]1CC[C@@]2(OC1)O[C@H]1C[C@H]3[C@@H]4CC[C@H]5C[C@@H](O)CC[C@]5(C)[C@H]4C/C(=N\NC(=S)Nc4ccc(Cl)cc4)[C@]3(C)[C@H]1[C@@H]2C |
| 4 µM | 4.2 µM | 5 µM | 5.9 µM | 6.3 µM | 4.5 µM | C[C@@H]1CC[C@@]2(OC1)O[C@H]1C[C@H]3[C@@H]4CC[C@H]5C[C@@H](O)CC[C@]5(C)[C@H]4C/C(=N\NC(=S)Nc4ccc(F)cc4)[C@]3(C)[C@H]1[C@@H]2C |
| 8 µM | 8.4 µM | 7.8 µM | 10.3 µM | 9.3 µM | 9.1 µM | C[C@@H]1CC[C@@]2(OC1)O[C@H]1C[C@H]3[C@@H]4CC[C@H]5C[C@@H](O)CC[C@]5(C)[C@H]4C/C(=N\NC(=S)Nc4ccccc4)[C@]3(C)[C@H]1[C@@H]2C |
| 10.1 µM | 11.2 µM | 9.5 µM | 14.2 µM | 10.9 µM | 11.5 µM | COc1ccc(NC(=S)N/N=C2\C[C@H]3[C@@H](CC[C@H]4C[C@@H](O)CC[C@@]43C)[C@@H]3C[C@@H]4O[C@]5(CC[C@@H](C)CO5)[C@@H](C)[C@@H]4[C@@]23C)cc1 |
| 5 µM | 5.8 µM | 3.8 µM | 8.8 µM | 8.3 µM | 4.7 µM | CCc1ccccc1NC(=S)N/N=C1\C[C@H]2[C@@H](CC[C@H]3C[C@@H](O)CC[C@@]32C)[C@@H]2C[C@@H]3O[C@]4(CC[C@@H](C)CO4)[C@@H](C)[C@@H]3[C@@]12C |
| 13.8 µM | 15.3 µM | 14 µM | 20.9 µM | 19.2 µM | 15.7 µM | C[C@@H]1CC[C@@]2(OC1)O[C@H]1C[C@H]3[C@@H]4CC[C@H]5C[C@@H](O)CC[C@]5(C)[C@H]4C/C(=N\NC(=O)Nc4cccc(C(F)(F)F)c4)[C@]3(C)[C@H]1[C@@H]2C |
| 32.4 µM | > 40 µM | 25.3 µM | > 40 µM | > 40 µM | 34.9 µM | C[C@@H]1CC[C@@]2(OC1)O[C@H]1C[C@H]3[C@@H]4CC[C@H]5C[C@@H](OC(=O)c6ccc([N+](=O)[O-])cc6)CC[C@]5(C)[C@H]4CC(=O)[C@]3(C)[C@H]1[C@@H]2C |
| 9.7 µM | 10.9 µM | 10 µM | 13 µM | 12 µM | 9.8 µM | C[C@@H]1CC[C@@]2(OC1)O[C@H]1C[C@H]3[C@@H]4CC[C@H]5C[C@@H](O)CC[C@]5(C)[C@H]4C/C(=N\NC(=O)Nc4cccc(Cl)c4)[C@]3(C)[C@H]1[C@@H]2C |
| 29.3 µM | 36.4 µM | 28 µM | > 40 µM | > 40 µM | 31 µM | Cc1ccc(S(=O)(=O)NC(=O)N/N=C2\C[C@H]3[C@@H](CC[C@H]4C[C@@H](O)CC[C@@]43C)[C@@H]3C[C@@H]4O[C@]5(CC[C@@H](C)CO5)[C@@H](C)[C@@H]4[C@@]23C)cc1 |
| > 40 µM | > 40 µM | > 40 µM | > 40 µM | > 40 µM | > 40 µM | C[C@@H]1CC[C@@]2(OC1)O[C@H]1C[C@H]3[C@@H]4CC[C@H]5C[C@@H](OC(=O)c6cccc(C(F)(F)F)c6)CC[C@]5(C)[C@H]4CC(=O)[C@]3(C)[C@H]1[C@@H]2C |
| 3 µM | 3.8 µM | 2.7 µM | 5.2 µM | 3.7 µM | 4.2 µM | Cc1ccc(NC(=S)N/N=C2\C[C@H]3[C@@H](CC[C@H]4C[C@@H](O)CC[C@@]43C)[C@@H]3C[C@@H]4O[C@]5(CC[C@@H](C)CO5)[C@@H](C)[C@@H]4[C@@]23C)c(C)c1 |
| 8 µM | 8.2 µM | 7.3 µM | 11 µM | 10.8 µM | 8.6 µM | C[C@@H]1CC[C@@]2(OC1)O[C@H]1C[C@H]3[C@@H]4CC[C@H]5C[C@@H](O)CC[C@]5(C)[C@H]4C/C(=N\NC(=S)Nc4cc(C(F)(F)F)cc(C(F)(F)F)c4)[C@]3(C)[C@H]1[C@@H]2C |
